Experimental data pooled from the literature.
MMP13: Collagenase 3 (MMP13, Homo sapiens, UniProt P45452)

Cn1cc(-c2cc(F)cc(N3CCn4c(cc5c4CCCC5)C3=O)c2CO)cc(Nc2ccc(N3CCN(C4COC4)CC3)cn2)c1=O  inhibition (Tyrosine-protein kinase Tec (TEC, Homo sapiens, UniProt P42680); enzyme activity; inhibitor; 0.1 µM): -3%
COc1cc(Nc2ncc(F)c(Nc3ccc4c(n3)NC(=O)C(C)(C)O4)n2)cc(OC)c1OC  inhibition (Casein kinase I isoform alpha-like (CSNK1A1L, Homo sapiens, UniProt Q8N752); binding; competition with immobilised ligand; 10 µM): 0%
CC(C)C[C@H](NC(=O)[C@H](Cc1ccccc1)NC(=O)c1cnccn1)B(O)O  inhibition (Chymase (CMA1, Homo sapiens, UniProt P23946); enzyme activity; inhibitor; 33 µM): 84.2%
CCOC(=O)c1ccc(OC(=O)CCCCCNC(=N)N)cc1  inhibition (MMP13; enzyme activity; inhibitor; 10 µM): 13%
COc1ccc(S(=O)(=O)N2CCCCC2)cc1C  inhibition (Progesterone receptor (PGR, Homo sapiens, UniProt P06401); ligand displacement; radioligand; 10 µM): < 30%
COc1ccc(N=Nc2ccc3[nH]cc(CCN(C)C)c3c2)cc1  inhibition (5-hydroxytryptamine receptor 4 (HTR4, Homo sapiens, UniProt Q13639); ligand displacement; radioligand; 10 µM): < 50%
C#Cc1n[nH]c2c(-c3cn([C@@H](C)c4ccccc4)c(=O)[nH]c3=O)cc(F)cc12  inhibition (Tyrosine-protein kinase JAK1 (JAK1, Homo sapiens, UniProt P23458); enzyme activity; inhibitor; 0.1 µM): -1.2%
COC(=O)NCCc1c(C(O)c2ccccc2)[nH]c2ccc(OC)cc12 (stereo not shown)  inhibition (Calmodulin-1 (CALM1, Homo sapiens, UniProt P0DP23); enzyme activity; inhibitor; 50 µM): 40 to 50%
c1ccc(C(NCCNC(c2ccccc2)c2ccccc2)c2ccccc2)cc1  inhibition (Adenosine receptor A2b (ADORA2B, Homo sapiens, UniProt P29275); cell-free assay; 10 µM): -2%
Cc1nc(C(C)(C)NC(=O)O[C@@H]2CN3CCC2CC3)cs1  inhibition (N-terminal Xaa-Pro-Lys N-methyltransferase 1 (Homo sapiens, UniProt Q9BV86); enzyme activity; inhibitor; fluorescence; 100 µM): < 50%
C#Cc1n[nH]c2c(-c3cn(C(C)c4ccccn4)c(=O)[nH]c3=O)cc(F)cc12 (stereo not shown)  inhibition (Dual specificity protein kinase CLK2 (CLK2, Homo sapiens, UniProt P49760); enzyme activity; inhibitor; 1 µM): 1.9%
C[C@H](C(=O)N[C@H]1COc2ccccc2[C@@H]1S(C)(=O)=O)c1ccc(F)cc1  inhibition (MMP13; enzyme activity; inhibitor; 10 µM): -4%
O=C(Nc1cccnn1)N1CCN([C@@H]2CCOc3cc(C(F)(F)F)ccc32)CC1  inhibition (Prostaglandin E2 receptor EP2 subtype (PTGER2, Homo sapiens, UniProt P43116); cell-free assay; 20 µM): -13%
